GASC1 inh: blocks human GASC-1 (KDM4C) demethylase activity | Q9H3R0 | GST-KDM4C 2-372, H3K9me3 peptide, LANCE TR-FRET | inhibition, % at 12.5 µM | 0.15% of 96,000 active | AID 720574;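 active = mean replicate inhibition above about 25%, with at least 55% of replicates also reaching it, limit read from the data, passing the limit was not always enough; inconclusive = only one of those two conditions met; inactive = neither condition met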
Target sequence (Q9H3R0 2-372 limits assumed): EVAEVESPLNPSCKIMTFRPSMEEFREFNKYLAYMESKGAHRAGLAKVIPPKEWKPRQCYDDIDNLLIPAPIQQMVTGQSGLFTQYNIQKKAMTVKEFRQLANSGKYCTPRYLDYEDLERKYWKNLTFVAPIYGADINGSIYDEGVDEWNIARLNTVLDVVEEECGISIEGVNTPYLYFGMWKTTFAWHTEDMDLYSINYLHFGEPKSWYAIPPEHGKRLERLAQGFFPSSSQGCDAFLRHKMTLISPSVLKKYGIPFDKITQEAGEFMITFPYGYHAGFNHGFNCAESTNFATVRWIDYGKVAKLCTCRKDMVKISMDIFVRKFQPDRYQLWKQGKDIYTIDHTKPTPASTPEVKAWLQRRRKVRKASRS
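material = GST-tagged GASC-1 (JMJD2C) catalytic fragment, aa 2-372 | amount = enzyme final amount 10 nM | medium = HEPES buffer, pH 7.5, plus ascorbate | also added = H3K9me3 peptide substrate, Fe(II), 2-oxoglutarate | dosing = single dose | times = 30 min demethylation and 1 h detection at room temperature | detection = LANCE TR-FRET | read-out basis = Fall in 671/618 emission ratio as inhibition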
T cruzi growth-1: inhibitors of T. cruzi proliferation | inhibition, % at 8.34 µM | T. cruzi beta-gal in NIH3T3, GalScreen luminescence, 90 h | 5.9% of 77,000 active;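 active = mean inhibition above about 93%, with at least 55% of replicates each passing it, limit read from the data, passing the limit was not always enough; inconclusive = only one of those two conditions holds; inactive = neither condition holds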
IDH1 mut inh: IDH1 R132H (human) inhibition | inhibition, % at 10 µM | 0.18% of 70,000 active | IDH1 R132H reductase, diaphorase/resazurin fluorescence, 60 min; in the data active = inhibition above about 34%; inconclusive = no clear call, values can overlap the other calls; inactive = below about 11%;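 also: 0% = DMSO and 100% = no enzyme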
Target sequence (O75874 whole entry R132H): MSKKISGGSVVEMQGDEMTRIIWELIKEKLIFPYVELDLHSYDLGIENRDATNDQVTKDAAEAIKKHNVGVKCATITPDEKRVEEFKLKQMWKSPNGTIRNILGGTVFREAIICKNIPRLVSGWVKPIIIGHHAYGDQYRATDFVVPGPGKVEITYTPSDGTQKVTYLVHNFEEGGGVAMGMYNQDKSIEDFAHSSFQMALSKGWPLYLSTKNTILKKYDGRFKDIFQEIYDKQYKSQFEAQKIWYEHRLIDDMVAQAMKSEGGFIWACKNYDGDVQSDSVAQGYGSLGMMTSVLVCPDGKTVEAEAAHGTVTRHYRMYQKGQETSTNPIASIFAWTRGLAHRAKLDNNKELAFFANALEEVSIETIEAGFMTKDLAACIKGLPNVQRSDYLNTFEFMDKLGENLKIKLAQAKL
T cruzi growth-2: Trypanosoma cruzi proliferation inhibition; T. cruzi beta-gal in NIH3T3, GalScreen luminescence, 90 h; inhibition, % at 8.35 µM; shares compounds with T cruzi growth-1; 72% of 5,600 active;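 active = mean replicate inhibition above about 95% and at least 55% of replicates individually reaching it, limit read from the data; inconclusive = only one of the two criteria is met; inactive = neither criterion is met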
T cruzi growth-3: blocks T. cruzi growth in NIH3T3 host cells; shares compounds with T cruzi growth-1; T. cruzi beta-gal in NIH3T3, GalScreen luminescence, 90 h; inhibition, % at 2.09 µM; 21% of 5,600 active; AID 651740;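 active = mean inhibition above about 95%, with at least 55% of replicates also reaching it, limit read from the data; inconclusive = meets just one of the two conditions; inactive = meets neither condition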;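 also: plate controls were neutral control median for no effect and positive control median for full effect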
3T3 cytotox: NIH/3T3 (mouse) viability loss; shares compounds with T cruzi growth-1; NIH/3T3 viability, CellTiter-Glo ATP luminescence, 90 h; cytotoxicity (signal decrease), % at 8.35 µM; 14% of 5,600 active;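 active = mean signal decrease across replicates above about 35% based on untreated-well scatter, with enough replicates individually passing, limit read from the data; inconclusive = no rule stated though some were filed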;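 also: 0% = median of neutral control wells and 100% = median of positive control wells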
NIH3T3 tox 2: cytotoxicity in mouse NIH/3T3 fibroblasts; NIH/3T3 viability, CellTiter-Glo ATP luminescence, 90 h; inhibition, % at 24.9 µM; AID 651744; 56% of 5,600 active; shares compounds with T cruzi growth-1;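 active = mean loss of cell viability signal at or above a set limit, and enough replicates individually reaching it; inconclusive = meets only the mean limit or only the replicate share; inactive = meets neither condition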;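 also: 0% = median of neutral control wells and 100% = median of positive control wells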
Numbers without * were called inactive; ? = inconclusive; · = not tested or not shown. This excerpt belongs to a sample that is enriched for hits.

SMILES | GASC1 inh | T cruzi growth-1 | IDH1 mut inh | T cruzi growth-2 | T cruzi growth-3 | 3T3 cytotox | NIH3T3 tox 2
COc1ccc(NC(=O)Nc2ccc3c(c2)C(=O)N([C@@H](C)CO)C[C@@H](C)[C@H](CN(C)C(=O)Nc2c(C)noc2C)OCCCC[C@H](C)O3)cc1 | 0.4 | · | 3.0 | · | · | · | ·
COc1ccc(NC(=O)N(C)C[C@@H]2Oc3ccc(NS(C)(=O)=O)cc3CC(=O)N([C@H](C)CO)C[C@@H]2C)cc1 | 1.0 | 35.9 | · | · | · | · | ·
COc1cccc(C#Cc2ccc3c(c2)O[C@@H](CN(C)C(=O)c2ccccn2)[C@@H](C)CN([C@H](C)CO)S3(=O)=O)c1 | -1.5 | ? | · | · | · | · | ·
CCN1[C@H](C(=O)Nc2ccccc2)[C@@H](CO)[C@@H]2Cn3c(ccc(-c4ccncc4)c3=O)[C@@H]21 | 1.3 | 14.4 | · | · | · | · | ·
COc1ccc(S(=O)(=O)N(C)C[C@H]2Oc3ccc(NC(=O)Cn4cnnn4)cc3C(=O)N([C@@H](C)CO)C[C@H]2C)cc1 | -0.2 | 99.9* | 0.7 | 37.0 | -33.0 | 10.0 | 5.7
O=C(C1CCCO1)N1N=C(c2c(-c3ccccc3)c3cc(Cl)ccc3[nH]c2=O)CC1c1ccco1 (stereo not given) | · | · | 4.7 | · | · | · | ·
C[C@@H]1CCCCO[C@H](CN(C)Cc2ccc(C(F)(F)F)cc2)[C@@H](C)CN([C@H](C)CO)C(=O)c2cc(NC(=O)Nc3ccccc3)ccc2O1 | 0.0 | 95.7* | -0.8 | 97.7* | 111.2* | 25.2 | 19.9
C[C@@H]1CN([C@H](C)CO)C(=O)c2cc(NC(=O)Nc3ccc(F)cc3)ccc2O[C@@H](C)CCCCO[C@@H]1CN(C)Cc1ccc(Cl)c(Cl)c1 | 11.8 | 101.4* | 0.4 | 96.4* | 105.1* | -29.0 | -11.8
O=C(COc1ccc2oc3c(c2c1)CCCC3)NCCN1CCOCC1 | · | · | 0.7 | · | · | · | ·
COc1ccccc1-c1ccc([C@@H]2[C@@H](CO)N3CCCCN(C(=O)CN4CCOCC4)C[C@@H]23)cc1 | 0.7 | 114.3* | · | 38.7 | -28.7 | 3.4 | 25.9*
COc1ccc(NC(=O)Nc2ccc3c(c2)C(=O)N([C@H](C)CO)C[C@@H](C)[C@H](CN(C)S(=O)(=O)c2cccs2)OCCCC[C@@H](C)O3)cc1 | -2.2 | 108.3* | · | 108.4* | 22.2 | 1.0 | -1.8
C[C@@H]1CCCCO[C@@H](CN(C)Cc2ccc(C(F)(F)F)cc2)[C@@H](C)CN([C@H](C)CO)C(=O)c2cc(NS(=O)(=O)c3ccc(Cl)cc3)ccc2O1 | -0.7 | 108.2* | · | 95.4* | 110.1* | 25.3 | 102.0*
O=C(c1ccc(F)cc1)N1CCCCN2[C@H](CO)[C@H](c3ccc(/C=C/c4ccccc4)cc3)[C@H]2C1 | -1.2 | 60.9 | · | · | · | · | ·
O=C(C1CCOCC1)N1CC[C@H]2[C@H](CO)Nc3ccc(-c4ccc(F)cc4)cc3[C@H]21 | -0.7 | 101.0* | · | 104.1* | 48.5 | -11.6 | -8.9
Cc1ccc(OCC(=O)Nc2ccc(Br)cc2C(=O)O)cc1C | · | · | -0.1 | · | · | · | ·
COc1ccc(NC(=C(C#N)C#N)C(F)(F)C(F)(F)F)cc1 | · | · | 0.9 | · | · | · | ·
O=C(C[C@H]1CC[C@H]2[C@@H](COC[C@@H](O)CN2C(=O)Nc2ccc(Cl)c(Cl)c2)O1)NCc1ccc(Cl)cc1 | -0.6 | 87.8 | · | · | · | · | ·
O=C(c1ccc2c(c1)OCO2)N1CCCCN2[C@H](CO)[C@@H](c3ccc(-c4ccccc4)cc3)[C@H]2C1 | 0.0 | 101.8* | · | 85.9 | 55.5 | 28.3 | 68.0*
CCCC#Cc1ccc([C@@H]2[C@@H](CO)N(C(=O)C3CCOCC3)[C@H]2C#N)cc1 | 0.0 | 74.0 | · | · | · | · | ·
Cc1ccccc1S(=O)(=O)NCC[C@H]1CC[C@@H](NC(=O)C2CCCCC2)[C@@H](CO)O1 | -2.4 | -63.8 | 0.3 | · | · | · | ·
C[C@@H]1CCCCO[C@H](CN(C)S(=O)(=O)c2ccccc2)[C@@H](C)CN([C@H](C)CO)C(=O)c2cc(NC(=O)Nc3ccccc3)ccc2O1 | 0.2 | 20.5 | 0.1 | · | · | · | ·
Cc1ccc(C)c(NC(=O)CC2C(=O)N(c3ccccc3)C(=S)N2Cc2ccco2)c1 (stereo not given) | · | · | 0.5 | · | · | · | ·
N#C[C@@H]1[C@H](c2ccc(C#CCC3CCCC3)cc2)[C@@H](CO)N1C(=O)c1ccccn1 | -4.1 | 100.5* | · | 98.8* | 108.8* | 4.9 | 107.4*
CCCNC(=O)N1[C@H](C#N)[C@H](c2ccc(C#Cc3ccc(F)cc3)cc2)[C@@H]1CO | -0.9 | ? | · | 101.3* | 112.5* | -23.6 | -1.3
CC=Cc1ccc2n(c1=O)C[C@@H]1[C@@H](CO)[C@H](C(=O)N3CCc4ccccc4C3)N(C)[C@H]21 (mixture of isomers) | 1.7 | · | · | · | · | · | ·
SMILES | GASC1 inh | T cruzi growth-1 | IDH1 mut inh | T cruzi growth-2 | T cruzi growth-3 | 3T3 cytotox | NIH3T3 tox 2
COc1ccc(NC(=O)CSc2nnc(N)n2-c2ccccc2)cc1 | · | · | 0.2 | · | · | · | ·
Cc1ccc(-c2ccc3c(c2)O[C@@H](CN(C)C(=O)Nc2ccccc2)[C@H](C)CN([C@H](C)CO)S3(=O)=O)cc1 | -1.2 | · | -0.1 | · | · | · | ·
C[C@H](CO)N1C[C@H](C)[C@@H](CN(C)C(=O)Nc2ccccc2F)Oc2cc(-c3cccc(C#N)c3)ccc2S1(=O)=O | -0.2 | ? | · | 103.2* | 50.8 | 41.3* | 69.2*
Cc1ccc(S(=O)(=O)N(C)C[C@@H]2Oc3ncc(C#Cc4cccc(F)c4)cc3C(=O)N([C@H](C)CO)C[C@@H]2C)cc1 | -4.6 | 121.2* | 3.4 | 98.6* | 51.4 | ? | 51.8*
O=C(CC1CC1)N1[C@H](CO)[C@@H](c2ccccc2)C12CN(S(=O)(=O)c1ccccc1)C2 | -1.0 | · | · | · | · | · | ·
COc1ccccc1-n1nnnc1SCC(=O)Nc1ccccc1C | · | · | -0.2 | · | · | · | ·
COC(=O)CCCCCCC(=O)N/N=C/C1=CCCCC1 | · | · | 0.0 | · | · | · | ·
C[C@H](CO)N1C[C@H](C)[C@@H](CN(C)S(=O)(=O)c2ccccc2F)Oc2ncc(/C=C/c3ccccc3)cc2C1=O | -3.6 | 125.9* | 0.5 | 101.2* | 55.1 | 24.7 | 25.9
CO[C@@H](CN(C)S(=O)(=O)c1ccc(F)cc1)[C@H](C)CN([C@H](C)CO)S(=O)(=O)c1cccc(Cl)c1 | -1.2 | 85.1 | -0.4 | · | · | · | ·
COc1ccc(S(=O)(=O)N(C)C[C@@H]2OCCCC[C@H](C)Oc3ccc(NC(=O)Nc4ccc(F)cc4)cc3C(=O)N([C@H](C)CO)C[C@@H]2C)cc1 | -0.4 | 115.2* | 0.2 | 101.8* | 57.4 | -5.3 | -7.0
C[C@@H]1CCCCO[C@@H](CN(C)Cc2ccc3c(c2)OCO3)[C@H](C)CN([C@@H](C)CO)C(=O)c2cc(NC(=O)Nc3ccc4c(c3)OCO4)ccc2O1 | -0.7 | 103.1* | · | 99.2* | 20.2 | 18.8 | 20.6
COC(=O)C(C)Sc1nc(N2CCOCC2)nc(N2CCOCC2)n1 (stereo not given) | · | · | 0.0 | · | · | · | ·
C[C@H](CO)N1C[C@H](C)[C@H](CN(C)C(=O)c2ccccc2F)Oc2ncc(C#Cc3ccccc3)cc2C1=O | 1.2 | -19.0 | · | · | · | · | ·
CC(C)(C)c1ccc(OCC(O)Cn2cnc3ccccc32)cc1 (stereo not given) | · | · | 2.1 | · | · | · | ·
Cc1cc(-c2ccccc2)nc(SCC(=O)Nc2ccc(SC(F)F)cc2)n1 | · | · | 0.2 | · | · | · | ·

Compound activity from PubChem BioAssay.
